The values that follow come from ChEMBL document CHEMBL4011629, “New Disubstituted Quindoline Derivatives Inhibiting Burkitt's Lymphoma Cell Proliferation by Impeding c-MYC Transcription” (J Med Chem, 2017).

Data set [1] is filed under the species Homo sapiens. Kind of data set: Effect on c-Myc DNA translocated chromosome product in human CA46 cells assessed as decrease in amplification of exon-2 at 1 uM after 12 hrs by RT-PCR method. The data set is classed as cell-based. An outline of the steps:
(§1)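 Cells treated 12 h with compound at various concentrations, untreated cells as control. Total RNA (2 μg) reverse-transcribed with oligo dT18 and M-MLV (42 °C 1 h). c-MYC exons 1 and 2, NM23-H2 and β-actin amplified by real-time PCR, products checked on 1% agarose gel. Three independent repeats, mean ± SEM, two-tailed unpaired t test versus untreated.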

A short description of data set [2]: Selectivity ratio of Kd for 5'-FAM labeled duplex DNA (unknown origin) to Kd for 5'-FAM labeled c-Myc Pu27 G-quadruplex DNA (unknown origin). Put shortly:
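MST binding: FAM-Pu27 or FAM-duplex oligo at 10 μM in 10 mM Tris-HCl pH 7.4 with 150 mM KCl, annealed 95 °C 5 min, slow-cooled, held 4 °C overnight. Ligand titrated as a 12-point series, 0–20 μM for G4 or up to 200 μM for duplex. KD fitted with Hill model; three replicates.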

A short description of data set [3]: Inhibition of NM23-H2 binding to 5'-FAM labeled c-Myc Pu27 G-quadruplex DNA (unknown origin) at 10 uM preincubated for 1 hr followed by NM23-H2 addition by electrophoretic mobility shift assay relative to control. An outline of the steps: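 Annealed labeled Pu27 (1.5 μM) preincubated 1 h at 25 °C with 10 μM ligand or 5% DMSO. Recombinant His-tagged NM23-H2 (0.5 μM, E. coli BL21, nickel-purified) then added for 1 h at 37 °C. Complexes resolved on 5% native polyacrylamide gel in 0.5× TBE at 4 °C. Inhibition taken as loss of complex band intensity versus no-compound band set at 100%. Run three times.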
For orientation: A gel shift assay detects complexes by their altered migration in electrophoresis.

Data set [4] is described as follows: Binding affinity to 5'-FAM labeled c-Myc Pu27 G-quadruplex DNA (unknown origin) in presence of K+ ions by MST analysis. Put shortly: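 The DNA was annealed at 95 °C for 5 min, slowly cooled and held at 4 °C overnight. Ligand was run as a 12-point series, 0–20 μM for Pu27 and up to 200 μM for duplex. MST was measured, and KD was fitted to a Hill model from three replicates.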

The species entered for data set [5] is Homo sapiens. Kind of data set: Stabilization of c-Myc G-quadruplex DNA in human CA46 cells assessed as decrease in amplification of exon-1 at 1 uM after 12 hrs by RT-PCR method. The data set is classed as cell-based. Put shortly:
as §1

Data set [6] in a line: Stabilization of 5'-FAM/3'-TAMRA labeled c-Myc Pu22 G-quadruplex DNA (unknown origin) assessed as change in melting temperature at 2 uM by FRET assay. Put shortly: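 FRET melting of FAM/TAMRA-labelled FPu22T (0.2 μM) in 10 mM Tris-HCl pH 7.4 with 2 mM KCl, ligand 2 μM, in a real-time PCR machine. Excitation 470 nm, emission 530 nm, read every 1 °C from 37 to 99 °C after 30 s hold at each step; ΔTm versus probe alone.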

For data set [7], the species on record is Homo sapiens. Kind of data set: Stabilization of c-Myc G-quadruplex DNA in human Raji cells assessed as decrease in amplification of exon-1 at 1 uM after 12 hrs by RT-PCR method. The format is cell-based. Put shortly: as §1
For data set [8], the species on record is Homo sapiens. Kind of data set: Effect on c-Myc DNA translocated chromosome product in human Raji cells assessed as decrease in amplification of exon-2 at 1 uM after 12 hrs by RT-PCR method. The format is cell-based. An outline of the steps:
as §1

For data set [9], the system named is Mus musculus. Kind of data set: Toxicity in NOD/SCID nude mouse xenografted with human Raji cells assessed as reduction in body weight at 1 mg/kg, ip administered once in 2 days for 2 weeks measured every day during compound dosing. The data set is classed as organism-based. Conditions: in vivo. Put shortly: (§2)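 NOD/SCID mice implanted subcutaneously in the underarm with 5 × 10^6 RAJI cells in 100 μL RPMI 1640 with 10% serum; tumours grown about 1 week, then mice randomized. Body weight recorded daily; organ weights taken at end.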

The test system of data set [10] is Mus musculus. Kind of data set: Toxicity in NOD/SCID nude mouse xenografted with human Raji cells assessed as reduction in viscera weight at 1 mg/kg, ip administered once in 2 days for 2 weeks measured every day during compound dosing. The data set is classed as organism-based. Conditions: in vivo. An outline of the steps: as §2
Background: Xenograft models place foreign cells or tissue in a host animal.

For data set [11], the system named is Raji. Kind of data set: Antitumor activity against human Raji cells xenografted in NOD/SCID nude mouse assessed as reduction in tumor weight at 1 mg/kg, ip administered once in 2 days for 2 weeks relative to control. The format is functional, organism-based. Put shortly: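 NOD/SCID mice were implanted subcutaneously in the underarm with RAJI cells (5 × 10^6 per 100 μL of RPMI 1640 with 10% serum). Tumours reached […] after 1 week, and mice were then randomised. […] Tumour volume was recorded daily and tumour weight at the end.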

The source made the active and inactive calls. The calls are words filed in the database; no cut-off is given here.

One may read the Kd as a measure of binding affinity in units of concentration.

With `CN(C)CCCNc1c2ccccc2nc2c1[nH]c1ccccc12`, the outcome in data set [1], in data set [5], in data set [6], in data set [7] and in [8] was Active. The Selectivity ratio in [2] stood at 1.02. The inhibition result in [3] was “Active”. The Kd in data set [4] stood at 7.8 µM.

For the molecule `COc1cccc2c1C(=O)c1c(O)c3c(c(O)c1C2=O)C[C@@](O)(C(=O)CO)C[C@@H]3O[C@H]1C[C@H](N)[C@H](O)[C@H](C)O1` [DOXORUBICIN], the Activity entry in data set [9] and in data set [10] was “Toxic” throughout. In addition, the result in data set [11] was Active.
